Results on two substances are retold here after paper PMC3621710 (Bioconjugate chemistry, 2009).

For assay [1], the target named is MC1 receptor (B16/F1 melanoma cells) (Mus musculus, UniProt Q01727). The conditions noted are these: read-out: MC1 receptor binding affinity; cited from earlier work.
For another assay, the system named is B16/F1 melanoma cells. Kind of assay: Clonogenic cytotoxicity. The class given is cell-based, murine. The conditions noted are these: 0.1 μM peptide, 3 h incubation at 37 °C, colonies over 6 days. Summed up:
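B16/F1 cells seeded at 200 cells/well and held overnight at 37 °C. After a wash with RPMI 1640, cells were exposed for 3 h at 37 °C to 0.1 μM test peptide in medium; controls received medium only. After two PBS washes, colonies grew for 6 days with medium changed every other day. Cells were fixed in methanol:glacial acetic acid (3:1) and hematoxylin-stained; colonies >50 cells scored as survivors. Survival normalized to untreated (100%); unpaired Student's t-test.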

pIC50: −log10 of the molar value. Square brackets hold non-standard residues; d marks the D form. Ends that are not written are not given here.

MC1 receptor (B16/F1 melanoma cells), sequence (Q01727 whole entry): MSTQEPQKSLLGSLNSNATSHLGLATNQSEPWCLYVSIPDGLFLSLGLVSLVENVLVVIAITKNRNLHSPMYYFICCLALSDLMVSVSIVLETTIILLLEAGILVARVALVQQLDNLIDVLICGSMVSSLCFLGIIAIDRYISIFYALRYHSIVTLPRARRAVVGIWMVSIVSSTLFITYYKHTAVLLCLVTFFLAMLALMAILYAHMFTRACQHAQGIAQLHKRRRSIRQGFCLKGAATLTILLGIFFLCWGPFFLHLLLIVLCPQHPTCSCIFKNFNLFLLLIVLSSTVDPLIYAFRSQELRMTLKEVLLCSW

For “[Cys^3,4,10, D-Phe^7, Arg^11]α-MSH3-13 (CCEH[dF]RWCRPV; not fully specified (C-terminus); ends and bridges not checked) [(Arg^11)CCMSH]”, the pIC50 in assay [1] was 8.77.

“[Cys^3,4,10, D-Phe^7, Arg^11]α-MSH3-13 [(Arg^11)CCMSH]”: the “decrease in clonogenic survival compared to untreated group” value in the assay with B16/F1 melanoma cells was determined as 11%.
